Reference: ChEMBL document CHEMBL3616427, “Design, synthesis, and biological evaluation of amide imidazole derivatives as novel metabolic enzyme CYP26A1 inhibitors” (Bioorg Med Chem, 2015)

Experiments:
Cytochrome P450 26A1 [1] = molecular target: T1, Cytochrome P450 26A1 (Homo sapiens, UniProt O43174); test: Inhibition of CYP26A1 (unknown origin)
T1 sequence (O43174 whole entry): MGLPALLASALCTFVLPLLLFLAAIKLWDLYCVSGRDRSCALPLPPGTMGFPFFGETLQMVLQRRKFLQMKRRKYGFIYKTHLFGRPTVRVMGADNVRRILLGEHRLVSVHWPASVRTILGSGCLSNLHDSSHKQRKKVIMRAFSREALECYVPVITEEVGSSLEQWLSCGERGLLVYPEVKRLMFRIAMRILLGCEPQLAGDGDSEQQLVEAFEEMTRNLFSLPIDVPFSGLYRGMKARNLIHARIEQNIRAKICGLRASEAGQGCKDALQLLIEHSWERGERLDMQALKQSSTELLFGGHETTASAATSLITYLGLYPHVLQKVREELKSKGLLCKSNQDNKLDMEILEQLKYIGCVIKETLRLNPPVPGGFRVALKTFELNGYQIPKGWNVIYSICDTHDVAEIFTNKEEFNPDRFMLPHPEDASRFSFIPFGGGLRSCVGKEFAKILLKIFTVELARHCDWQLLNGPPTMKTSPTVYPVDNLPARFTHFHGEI

Cytochrome P450 26A1 [2] = molecular target: T1, Cytochrome P450 26A1; test: Inhibition of CYP26A1 in ATRA-induced human HL60 cell microsomes incubated for 30 mins in dark condition with NADPH and ATRA by HPLC method; type: cell-based, HL-60
HL-60 [3] = test: Growth inhibition of human HL60 cells at 10 uM incubated for 48 hrs by MTT assay; type: functional; details: HL-60, 48 h, read-out: GI
In short: (§1)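 HL-60 cells plated at 1–104 cells/well (so in the source) and held 24 h at 37 °C, then exposed 48 h to inhibitor at 10 µM and/or ATRA at 0.1 µM. MTT (2 mg/mL) was added for 4 h at 37 °C, the supernatant was discarded, formazan was dissolved in DMSO and absorbance read at 570 nm. Percent growth inhibition reported.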

HL-60 [4] = test: Growth inhibition of human HL60 cells at 10 uM incubated for 48 hrs in presence of 0.1 uM ATRA by MTT assay; type: functional; in short: as §1
HL-60 [5] = test: Induction of cell differentiation in human HL60 cells at 10 uM incubated for 72 hrs by NBT dye based assay; type: functional
HL-60 [6] = test: Induction of cell differentiation in human HL60 cells at 10 uM incubated for 72 hrs in presence of 0.1 uM ATRA by NBT dye based assay; type: functional
Cytochrome P450 3A4 = Cytochrome P450 3A4 (Homo sapiens, UniProt P08684); test: Inhibition of CYP3A4 (unknown origin) incubated for 45 mins using NADPH by fluorescence assay; type: ADME
Cytochrome P450 3A4, sequence (P08684 whole entry): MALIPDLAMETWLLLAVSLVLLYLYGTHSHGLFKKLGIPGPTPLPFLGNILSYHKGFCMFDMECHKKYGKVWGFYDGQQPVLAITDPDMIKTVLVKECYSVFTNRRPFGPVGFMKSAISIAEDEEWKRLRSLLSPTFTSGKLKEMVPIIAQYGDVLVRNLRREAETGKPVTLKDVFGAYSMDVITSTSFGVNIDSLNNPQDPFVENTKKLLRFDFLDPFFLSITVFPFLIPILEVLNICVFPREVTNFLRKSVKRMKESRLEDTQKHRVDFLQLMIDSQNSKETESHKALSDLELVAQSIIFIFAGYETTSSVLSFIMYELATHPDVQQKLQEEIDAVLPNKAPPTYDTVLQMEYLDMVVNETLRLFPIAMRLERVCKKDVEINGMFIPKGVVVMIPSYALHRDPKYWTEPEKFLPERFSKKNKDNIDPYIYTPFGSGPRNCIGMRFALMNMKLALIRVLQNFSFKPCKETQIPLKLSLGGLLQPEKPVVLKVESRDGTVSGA

Cytochrome P450 2D6 = Cytochrome P450 2D6 (Homo sapiens, UniProt P10635); test: Inhibition of CYP2D6 (unknown origin) incubated for 45 mins using NADPH and ATRA by HPLC assay; type: ADME
Cytochrome P450 2D6, sequence (P10635 whole entry): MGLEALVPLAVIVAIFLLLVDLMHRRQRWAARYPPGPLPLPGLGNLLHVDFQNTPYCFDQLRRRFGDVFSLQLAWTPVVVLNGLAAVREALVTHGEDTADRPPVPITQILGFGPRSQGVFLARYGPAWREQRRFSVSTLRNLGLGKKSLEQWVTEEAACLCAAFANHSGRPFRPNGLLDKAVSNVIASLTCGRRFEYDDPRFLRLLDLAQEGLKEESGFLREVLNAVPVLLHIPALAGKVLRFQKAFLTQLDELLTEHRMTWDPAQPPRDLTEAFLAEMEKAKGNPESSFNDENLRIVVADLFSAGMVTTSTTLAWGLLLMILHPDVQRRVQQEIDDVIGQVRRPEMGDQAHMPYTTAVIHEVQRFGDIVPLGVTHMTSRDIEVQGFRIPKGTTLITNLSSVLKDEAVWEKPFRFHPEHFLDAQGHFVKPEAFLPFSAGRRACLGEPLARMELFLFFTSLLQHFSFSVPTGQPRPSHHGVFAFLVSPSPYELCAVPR

Cytochrome P450 26A1 [7] = molecular target: T1, Cytochrome P450 26A1; test: Inhibition of CYP26A1-mediated ATRA metabolism in human HL60 cells assessed as ATRA level at 5 uM incubated for 24 hrs by HPLC method (reference value: 7.19 uM); type: cell-based; details: hl-60, 24 h
Cytochrome P450 26A1 [8] = molecular target: T1, Cytochrome P450 26A1; test: Inhibition of CYP26A1-mediated ATRA metabolism in human HL60 cells assessed as ATRA level at 5 uM incubated for 48 hrs by HPLC method (reference value: 4.95 uM); type: cell-based; details: hl-60, 48 h
Cytochrome P450 26A1 [9] = molecular target: T1, Cytochrome P450 26A1; test: Inhibition of CYP26A1-mediated ATRA metabolism in human HL60 cells assessed as ATRA level at 5 uM incubated for 72 hrs by HPLC method (reference value: 3.6 uM); type: cell-based; details: hl-60, 72 h
Cytochrome P450 26A1 [10] = molecular target: T1, Cytochrome P450 26A1; test: Inhibition of CYP26A1-mediated ATRA metabolism in human HL60 cells assessed as ATRA level at 5 uM incubated for 96 hrs by HPLC method (reference value: 1.21 uM); type: cell-based; details: hl-60, 96 h
[11] = Selectivity index, ratio of IC50 for CYP3A4 (unknown origin) to IC50 for CYP26A1 in ATRA-induced human HL60 cell microsomes; set-up: species or system HL-60
[12] = Selectivity index, ratio of IC50 for CYP2D6 (unknown origin) to IC50 for CYP26A1 in ATRA-induced human HL60 cell microsomes; set-up: species or system HL-60
HL-60 [13] = test: Growth inhibition of human HL60 cells at 0.1 uM incubated for 48 hrs by MTT assay; type: functional; details: HL-60, 48 h, read-out: GI; in short: as §1
HL-60 [14] = test: Induction of cell differentiation in human HL60 cells at 0.1 uM incubated for 72 hrs by NBT dye based assay; type: functional

Row | Compound | IC50 (Cytochrome P450 26A1 [2]) [µM] | inhibition of growth at 10 µM (HL-60 [3]) [%] | growth inhibition (GI) (HL-60 [4]) [%] | Activity (HL-60 [5]) [%] | Activity (HL-60 [6]) [%] | also measured
1 | CCC(CC)[C@H](c1ccc(Nc2nc3ccccc3s2)cc1)n1cncn1 |  |  |  |  |  | IC50 (Cytochrome P450 26A1 [1]): 0.004 µM
2 | COC(=O)C(Cn1ccnc1)NC(=O)c1ccc(-c2ccccc2)cc1 (stereo not drawn) | 0.37 | 9.64 | 51.38 | 0 | 47.69 | 
3 | CCOC(=O)C(Cn1ccnc1)NC(=O)c1ccc(-c2ccccc2)cc1 (stereo not drawn) | 0.65 | 7.61 | 48.19 | 0 | 45.64 | 
4 | CCCOC(=O)C(Cn1ccnc1)NC(=O)c1ccc(-c2ccccc2)cc1 (stereo not drawn) | 0.79 | 5.04 | 42.92 | 0 | 44.78 | 
5 | CC(C)OC(=O)C(Cn1ccnc1)NC(=O)c1ccc(-c2ccccc2)cc1 (stereo not drawn) | 0.54 | 6.58 | 54.58 | 0 | 53.91 | 
6 | CC(C)COC(=O)C(Cn1ccnc1)NC(=O)c1ccc(-c2ccccc2)cc1 (stereo not drawn) | 0.97 | 8.99 | 46.55 | 0 | 39.87 | 
7 | COC(=O)C(Cn1ccnc1)NC(=O)c1c(C)nn(-c2ccccc2)c1Cl (stereo not drawn) | 0.22 | 10.9 | 55.36 | 0 | 50.51 | IC50 (Cytochrome P450 3A4): 1.17 µM; IC50 (Cytochrome P450 2D6): 5.56 µM; Activity (Cytochrome P450 26A1 [7]): 9.3 µM; Activity (Cytochrome P450 26A1 [8]): 7.45 µM; Activity (Cytochrome P450 26A1 [9]): 5.67 µM; Activity (Cytochrome P450 26A1 [10]): 3.51 µM
8 | CCOC(=O)C(Cn1ccnc1)NC(=O)c1c(C)nn(-c2ccccc2)c1Cl (stereo not drawn) | 0.6 | 7.25 | 52.17 | 0 | 46.44 | 
9 | CCCOC(=O)C(Cn1ccnc1)NC(=O)c1c(C)nn(-c2ccccc2)c1Cl (stereo not drawn) | 0.62 | 6.59 | 45.58 | 0 | 43.83 | 
10 | Cc1nn(-c2ccccc2)c(Cl)c1C(=O)NC(Cn1ccnc1)C(=O)OC(C)C (stereo not drawn) | 0.46 | 4.98 | 44.79 | 0 | 51.85 | IC50 (Cytochrome P450 3A4): 4.92 µM; IC50 (Cytochrome P450 2D6): 9.64 µM; Ratio IC50 [11]: 11; Ratio IC50 [12]: 21; Activity (Cytochrome P450 26A1 [7]): 9.22 µM; Activity (Cytochrome P450 26A1 [8]): 7.87 µM; Activity (Cytochrome P450 26A1 [9]): 6.06 µM; Activity (Cytochrome P450 26A1 [10]): 4.41 µM
11 | Cc1nn(-c2ccccc2)c(Cl)c1C(=O)NC(Cn1ccnc1)C(=O)OCC(C)C (stereo not drawn) | 1.02 | 8.24 | 43.54 | 0 | 40.79 | 
12 | COC(=O)C(Cn1ccnc1)NC(=O)c1nc2ccccc2s1 (stereo not drawn) | 0.41 | 8.64 | 50.36 | 0 | 49.11 | 
13 | CCOC(=O)C(Cn1ccnc1)NC(=O)c1nc2ccccc2s1 (stereo not drawn) | 0.74 | 6.66 | 45.4 | 0 | 48.31 | 
14 | CCCOC(=O)C(Cn1ccnc1)NC(=O)c1nc2ccccc2s1 (stereo not drawn) | 0.84 | 7.64 | 47.83 | 0 | 42.62 | 
15 | CC(C)OC(=O)C(Cn1ccnc1)NC(=O)c1nc2ccccc2s1 (stereo not drawn) | 0.63 | 5.04 | 46.36 | 0 | 50.85 | 
16 | CC(C)COC(=O)C(Cn1ccnc1)NC(=O)c1nc2ccccc2s1 (stereo not drawn) | 1.11 | 9.49 | 43.33 | 0 | 38.62 | 
17 | CC(C(c1ccc(Nc2nc3ccccc3s2)cc1)n1cncn1)N(C)C (stereo not drawn) |  |  |  |  |  | IC50 (Cytochrome P450 26A1 [1]): 0.01 µM
18 | Clc1cccc(C(c2ccc3[nH]cnc3c2)n2ccnc2)c1 (stereo not drawn) [LIAROZOLE] |  | 16.4 | 48.37 | 0 | 45.55 | IC50 (Cytochrome P450 2D6): 4.76 µM
19 | CC1=C(/C=C/C(C)=C/C=C/C(C)=C/C(=O)O)C(C)(C)CCC1 [TRETINOIN] |  |  |  |  |  | inhibition of growth at 0.1 µM (HL-60 [13]): 21.8%; Activity (HL-60 [14]): 28.04%
